Results on 23 molecules are retold here after ChEMBL document CHEMBL1155895, “(9S)-9-(2-hydroxy-4,4-dimethyl-6-oxo-1-cyclohexen-1-yl)-3,3-dimethyl-2,3,4,9-tetrahydro-1H-xanthen-1-one, a selective and orally active neuropeptide Y Y5 receptor antagonist” (J Med Chem, 2008).

Series [1] deals with T1, Neuropeptide Y receptor type 5 (Homo sapiens, UniProt Q15761).
T1 sequence (Q15761 whole entry): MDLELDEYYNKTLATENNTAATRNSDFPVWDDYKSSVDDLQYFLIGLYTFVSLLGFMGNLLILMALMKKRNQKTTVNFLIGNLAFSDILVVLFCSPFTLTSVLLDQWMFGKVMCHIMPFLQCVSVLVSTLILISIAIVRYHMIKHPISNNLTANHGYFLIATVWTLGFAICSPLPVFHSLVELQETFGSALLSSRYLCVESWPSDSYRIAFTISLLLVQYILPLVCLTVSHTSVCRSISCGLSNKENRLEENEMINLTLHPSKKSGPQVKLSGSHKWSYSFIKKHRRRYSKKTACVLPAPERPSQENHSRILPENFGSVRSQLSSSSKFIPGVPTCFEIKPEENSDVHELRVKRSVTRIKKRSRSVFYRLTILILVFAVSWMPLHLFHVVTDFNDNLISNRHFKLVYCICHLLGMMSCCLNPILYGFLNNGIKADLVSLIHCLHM
Briefly: Displacement of [125I]PYY from human recombinant neuropeptide Y5 receptor expressed in thymidine kinase deficient […]. The class given is cell-based. In general terms: Loss of bound radioactivity is the signal in a displacement assay; it reports binding, not function.

The target of series [2] is T1, Neuropeptide Y receptor type 5. Description: Antagonist activity at human recombinant neuropeptide Y5 receptor expressed in CHO cells coexpressing Gqi5 assessed as inhibition of neuropeptide Y-induced increase in intracellular calcium concentration. The class given is functional, cell-based. The method in brief: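 Human recombinant Y5 receptor co-expressed with Gqi5 in CHO cells. Cells stimulated with 100 nM NPY. Antagonism read as inhibition of the NPY-evoked intracellular Ca2+ rise, reported as IC50.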
For orientation: Calcium flux is commonly read through the fluorescence of an indicator in the cells.

Series [3] has as its target T2, Neuropeptide Y receptor type 1 (Homo sapiens, UniProt P25929).
T2 sequence (P25929 whole entry): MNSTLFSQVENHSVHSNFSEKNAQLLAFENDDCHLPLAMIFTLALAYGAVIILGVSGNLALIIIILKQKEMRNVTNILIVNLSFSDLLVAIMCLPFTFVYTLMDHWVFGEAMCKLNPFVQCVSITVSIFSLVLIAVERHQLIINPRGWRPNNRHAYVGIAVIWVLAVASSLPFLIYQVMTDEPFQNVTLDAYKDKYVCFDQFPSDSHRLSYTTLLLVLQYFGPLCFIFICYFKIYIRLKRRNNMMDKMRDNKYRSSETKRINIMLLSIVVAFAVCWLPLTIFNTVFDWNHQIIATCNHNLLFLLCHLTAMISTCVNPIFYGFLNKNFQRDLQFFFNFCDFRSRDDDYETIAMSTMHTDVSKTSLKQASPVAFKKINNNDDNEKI
Description: Inhibition of human neuropeptide Y1 receptor.

Series [4] has as its target T3, Neuropeptide Y receptor type 2 (Homo sapiens, UniProt P49146).
T3 sequence (P49146 whole entry): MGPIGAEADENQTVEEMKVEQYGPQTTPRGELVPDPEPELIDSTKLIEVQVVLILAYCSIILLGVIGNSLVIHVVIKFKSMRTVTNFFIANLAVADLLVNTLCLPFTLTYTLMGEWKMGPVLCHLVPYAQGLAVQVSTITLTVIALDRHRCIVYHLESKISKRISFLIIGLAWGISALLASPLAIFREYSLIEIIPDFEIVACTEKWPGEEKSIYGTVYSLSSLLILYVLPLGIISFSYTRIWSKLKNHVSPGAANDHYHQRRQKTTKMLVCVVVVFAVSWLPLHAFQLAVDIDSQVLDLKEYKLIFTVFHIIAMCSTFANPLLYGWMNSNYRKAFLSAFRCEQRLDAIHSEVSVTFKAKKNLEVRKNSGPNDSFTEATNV
Briefly: Inhibition of human neuropeptide Y2 receptor.

The target in series [5] is Neuropeptide Y receptor type 4 (Homo sapiens, UniProt P50391). Description: Inhibition of human neuropeptide Y4 receptor.
A short description of series [6]: Tmax in Sprague-Dawley rat at 10 mg/kg, po. Format: ADME, organism-based. Also noted: dose 10 mg/kg, route oral. Particulars: in vivo. In short, it runs like this:
(§1)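 SD rats dosed orally with 10 mg/kg, as either the single enantiomer or the racemate; n = 3 animals per dose. Plasma levels of both enantiomers followed over time to build concentration–time profiles, from which PK parameters were taken.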

Series [7] is described as follows: Cmax in Sprague-Dawley rat at 10 mg/kg, po. Format: ADME, organism-based. On the set-up: dose 10 mg/kg, route oral. The settings on record: in vivo. In short, it runs like this: as §1
A short description of series [8]: Half life in Sprague-Dawley rat at 10 mg/kg, po. Also noted: dose 10 mg/kg, route oral. The class given is ADME, organism-based. Particulars: in vivo. In short, it runs like this:
as §1

For series [9], the system named is Mus musculus. Briefly: Toxicity in ICR mouse assessed as gross behavioral adverse effects at 150 mg/kg, po. The class given is organism-based. Also noted: dose 150 mg/kg, route oral. The settings on record: in vivo. The method in brief:
(§2)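 Mice were given a single oral dose of 150 mg/kg and observed for gross behaviour. The scored signs were psychomotor activity, motor activity, muscle tone, CNS excitation, autonomic responses and reflexes. Deaths were recorded at any time after dosing. This was run as a gross-behaviour screen before the in vivo efficacy studies.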

The subject of series [10] is Mus musculus. Briefly: Toxicity in ICR mouse assessed as mortality at 150 mg/kg, po. The class given is organism-based. Also noted: dose 150 mg/kg, route oral. The settings on record: in vivo. The method in brief: as §2
Series [11] concerns Rattus norvegicus. Briefly: Inhibition of D-Trp34-NPY-induced food intake in po dosed Sprague-Dawley rat. The class given is functional, organism-based.
A short description of series [12]: Fraction unbound in Sprague-Dawley rat plasma at 10 mg/kg, po. Also noted: dose 10 mg/kg, route oral. The class given is ADME, organism-based.
Series [13] can be described thus: Ratio of drug level in brain to plasma in Sprague-Dawley rat at 10 mg/kg, po. Format: ADME, organism-based. On the set-up: dose 10 mg/kg, route oral.

Each structure is given as a SMILES string.

Chain of Neuropeptide Y receptor type 4 (P50391 whole entry): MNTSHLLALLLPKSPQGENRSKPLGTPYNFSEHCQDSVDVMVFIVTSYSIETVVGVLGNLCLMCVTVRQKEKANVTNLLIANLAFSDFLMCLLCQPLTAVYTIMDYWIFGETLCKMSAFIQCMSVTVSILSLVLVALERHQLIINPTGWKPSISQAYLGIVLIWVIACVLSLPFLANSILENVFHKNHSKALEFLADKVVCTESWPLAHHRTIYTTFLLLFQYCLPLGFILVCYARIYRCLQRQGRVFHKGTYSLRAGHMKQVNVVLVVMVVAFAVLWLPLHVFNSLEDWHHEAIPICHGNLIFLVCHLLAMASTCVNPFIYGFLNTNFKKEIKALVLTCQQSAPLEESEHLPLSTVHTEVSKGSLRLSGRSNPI

Take `CCC1(CC)CC(=O)C(C2C3=C(CC(CC)(CC)CC3=O)Oc3ccccc32)=C(O)C1` (configuration not stated): the inhibitory constant (Ki) (commonly a dissociation constant, usually derived from enzyme kinetics or from competition with a known ligand) in [1] was 20 nM. Further, the 50% inhibitory concentration (IC50) (in general, the point on the concentration scale where inhibition reaches its midpoint) in series [2] was found to be 90 nM.

On to `CC1(C)CC(=O)C(C2C3=C(CC(C)(C)CC3=O)Oc3ccccc32)=C(O)C1` (racemic), for which the Ki in series [1] amounted to 33 nM. In addition, the 50% inhibitory concentration (IC50) in series [2] is 61 nM; in [3] it was more than 10000 nM; in [4] it was more than 10000 nM; in series [5], more than 10000 nM. Further, the Tmax (commonly the time from dosing to the highest level) in [6] came to 1 h. For the same molecule, in [7], the highest concentration (Cmax) (in general, the peak of the concentration-time curve) is 2400 nM. Besides, the half-life (usually the time in which the quantity being followed falls by half) in series [8] is 5.2 h. For the same molecule, the figures for the Activity result in [9], in series [10] and in series [11] were “Non-toxic”, “Non-toxic” and “Dose-dependent effect”, respectively.

Turning to `Cc1ccc2c(c1)OC1=C(C(=O)CC(C)(C)C1)C2C1=C(O)CC(C)(C)CC1=O` (configuration not stated), the inhibition constant Ki in series [1] is 36 nM. Besides, the half-maximal inhibitory concentration (IC50) in [2] came out at 111 nM.

Take `O=C1CCCC(O)=C1C1C2=C(CCCC2=O)Oc2ccccc21` (configuration not stated): the inhibition constant (Ki) in series [1] was more than 1000 nM.

As to `COc1ccc2c(c1)C(C1=C(O)CC(C)(C)CC1=O)C1=C(CC(C)(C)CC1=O)O2` (configuration not stated), the Ki in series [1] was 590 nM.

In the case of `CCc1ccc2c(c1)OC1=C(C(=O)CC(C)(C)C1)C2C1=C(O)CC(C)(C)CC1=O` (configuration not stated), in series [1], the inhibitory constant (Ki) stood at 41 nM.

Regarding `CC1(C)CC(=O)C([C@H]2C3=C(CC(C)(C)CC3=O)Oc3ccccc32)=C(O)C1`, the Ki in [1] amounted to 14 nM. For the same molecule, the IC50 in series [2] turned out to be 34 nM. In addition, the Tmax in [6] worked out at 0.5 h. For the same molecule, the concentration in series [7] peaked (Cmax) at 2500 nM. The same molecule had a half-life in [8] of 2.7 h. Also, the free fraction (fraction unbound) (as a rule, the share of the substance not bound to proteins or other matrix) in series [12] is 0.27. The Kp (commonly tissue or fluid exposure divided by exposure in the circulation) in series [13] was 0.34. Also, the Activity result in series [11] was “Dose-dependent effect”.

For the molecule `CC1CC(=O)C(C2C3=C(CC(C)CC3=O)Oc3ccccc32)=C(O)C1` (configuration not stated), the inhibition constant (Ki) in series [1] is 193 nM.

In the case of `CC1(C)CC(=O)C(C2C3=C(CC(C)(C)CC3=O)Oc3ccc(Cl)cc32)=C(O)C1` (configuration not stated), the Ki in series [1] was 197 nM.

`CC1(C)CC(=O)C(C2C3=C(CC(C)(C)CC3=O)Oc3c(F)cccc32)=C(O)C1` (configuration not stated): the inhibition constant (Ki) in series [1] came to 34 nM. Further, in series [2], the IC50 was 73 nM.

For the molecule `CCOc1ccc2c(c1)OC1=C(C(=O)CC(C)(C)C1)C2C1=C(O)CC(C)(C)CC1=O` (configuration not stated), in [1], the Ki amounted to 833 nM.

Consider `O=C1CC2(CCC2)CC(O)=C1C1C2=C(CC3(CCC3)CC2=O)Oc2ccccc21` (configuration not stated), for which the Ki in series [1] was determined as 14 nM. Moreover, the IC50 in [2] worked out at 45 nM.

With `CC1(C)CC(=O)C([C@@H]2C3=C(CC(C)(C)CC3=O)Oc3ccccc32)=C(O)C1`, the Ki in series [1] is more than 1000 nM. Besides, the IC50 in [2] was determined as 343 nM. In series [12], this molecule showed an unbound share (fraction unbound) of 0.1. Further, the Kp in [13] amounted to 0.1.

Regarding `COc1cccc2c1OC1=C(C(=O)CC(C)(C)C1)C2C1=C(O)CC(C)(C)CC1=O` (configuration not stated), in [1], the Ki amounted to 2170 nM.

For the molecule `COc1cccc2c1C(C1=C(O)CC(C)(C)CC1=O)C1=C(CC(C)(C)CC1=O)O2` (configuration not stated), in series [1], the inhibition constant (Ki) is more than 1000 nM.

Consider `CC1(C)CC(=O)C(C2C3=C(CC(C)(C)CC3=O)Oc3cc(Cl)ccc32)=C(O)C1` (configuration not stated), for which, in series [1], the inhibitory constant (Ki) is 34 nM. Also, in series [2], the IC50 stood at 82 nM.

For the molecule `CC1(C)CC(=O)C(C2C3=C(CC(C)(C)CC3=O)Oc3cc(F)ccc32)=C(O)C1` (configuration not stated), in [1], the Ki was found to be 29 nM. For the same molecule, in series [2], the 50% inhibitory concentration (IC50) turned out to be 63 nM.

In the case of `CC1(C)CC(=O)C(C2C3=C(CC(C)(C)CC3=O)Oc3cc(Br)ccc32)=C(O)C1` (configuration not stated), the Ki in series [1] was determined as 36 nM. The IC50 in [2] was 81 nM.

Turning to `CC1(C)CC(=O)C(C2C3=C(CC(C)(C)CC3=O)Oc3c(Cl)cccc32)=C(O)C1` (configuration not stated), in series [1], the Ki turned out to be 71 nM.

With `O=C1CC2(CCCCC2)CC(O)=C1C1C2=C(CC3(CCCCC3)CC2=O)Oc2ccccc21` (configuration not stated), the inhibition constant Ki in series [1] was 24 nM. Moreover, the IC50 in series [2] turned out to be 109 nM.

`COc1ccc2c(c1)OC1=C(C(=O)CC(C)(C)C1)C2C1=C(O)CC(C)(C)CC1=O` (configuration not stated): the Ki in series [1] amounted to 93 nM.

As for `O=C1CC2(CCCC2)CC(O)=C1C1C2=C(CC3(CCCC3)CC2=O)Oc2ccccc21` (configuration not stated), the Ki in series [1] was 17 nM. In series [2], the IC50 turned out to be 58 nM.

`CC1(C)CC(=O)C(C2C3=C(CC(C)(C)CC3=O)Oc3ccc(F)cc32)=C(O)C1` (configuration not stated): in [1], the inhibitory constant (Ki) worked out at 81 nM.
